For experiment [1], the system named is U2OS HRE-luciferase, zinc medium, luminescence. The experiment can be described thus: HRE-luciferase activation in zinc medium, dose response, mechanism study for HIF pathway activator project, cell-based, U2OS, luminescence, dry powder, set 2 (AID 493234). In short, it runs like this: (§1)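 schedule = 24 h cell growth at 37 °C, then 24 h compound exposure | system = U2OS cells with stable HRE-luciferase reporter | detection = Steady-Glo luminescence | compound dosing = 8 concentrations, 3-fold dilution steps | probe or stimulus = zinc sulfate, 50 µM final, added before compound addition | buffer or medium = phenol red-free DMEM with 10% FBS, without hygromycin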

Experiment in experiment [2]: as above
The note with it: U2OS HRE-luciferase, zinc medium, luminescence; at 38 µM (top of the series). In short, it runs like this: as §1

Several values for one entry are separate records, joined by “and”; a condition that tells them apart may be missing. Equal entries are not always repeated. Activity calls are given as the source filed them.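 How the source made its calls: active means fitted curve rises to an activation of 500 at or below the top valid dose; inactive means the rest, including activity in the falling direction.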

As to `c1ccc(-c2nnc(-c3ccccn3)nc2N2CCC(c3ccccc3)C2)cc1` (configuration not stated), in experiment [1], the AC500 is 3.01 µM.

With `Cc1ccccc1CNc1nc(-c2ccccn2)nnc1-c1ccccc1`, in experiment [1], the AC500 was 7.16 µM.

For `Cn1c(-c2ccccc2)cnc1Nc1nc(-c2ccccn2)nnc1-c1ccccc1`, the activation in experiment [2] was 109% (inactive). On the same count and under the same terms, as for `O=C(Nc1ncc(-c2ccccc2)o1)c1cc(-c2ccccc2)on1`, the figure is -4.08% (inactive). On to `O=C(NCCCCO)c1cc(-c2ccccc2)on1`, for which the AC500 in experiment [1] was 12.1 µM. The same measure, in the same setting: as for `c1ccc(-c2cccc(CNc3nc(-c4ccccn4)nnc3-c3ccccc3)c2)cc1`, the figure is 3.69 µM.

As to `N#CC1(c2ccccc2)CCN(Cc2ccc(O)c3ncccc23)CC1`, in experiment [2], the activation is 27.6% (inactive).

`CC(C)(C)CCNc1nc(-c2ccccn2)nnc1-c1ccccc1`: the AC500 in experiment [1] was 4.65 µM and 2.47 µM.

With `Cc1ccc(CNc2nc(-c3ccccn3)nnc2-c2ccccc2)cc1C`, in experiment [1], the AC500 is 2.19 µM. The same measure, in the same setting: then `C[C@H](Nc1nc(-c2ccccn2)nnc1-c1ccccc1)C1CCCCC1`, with 5.01 µM. `O=C(c1cc(-c2ccccc2)on1)N1CCC(N2CCCC2)CC1`: in experiment [2], the activation is 4.99% (inactive). Take `Oc1ccc(CNC2CCc3ccccc32)c2cccnc12` (configuration not stated): the activation in experiment [2] is -23.4% (inactive). As to `c1ccc(-c2nnc(-c3ccccn3)nc2NCC2CC2)cc1`, the AC500 in experiment [1] was 16.1 µM. Consider `O=C(NCC1CC1)c1cc(-c2ccccc2)on1`, for which the activation in experiment [2] is 386% (inactive). Same read-out and setting: as for `O=C(NCc1ccccc1)c1cc(-c2ccccc2)on1`, the figure is 32.9% (inactive). In the case of `CC(C)(C)c1ccc(CNc2nc(-c3ccccn3)nnc2-c2ccccc2)cc1`, the AC500 in experiment [1] was 2.89 µM. Regarding `O=C(Nc1nnc(-c2ccccc2)s1)c1cc(-c2ccccc2)on1`, in experiment [2], the activation was 4.85% (inactive).

For the molecule `C[C@@H](Nc1nc(-c2ccccn2)nnc1-c1ccccc1)c1ccccc1`, in experiment [1], the AC500 was 6.17 µM.

On to `CN(C)CCNC(=O)c1cc(-c2ccccc2)on1`, for which the activation in experiment [2] is 9.51% (inactive). On the same count and under the same terms, as for `CC(C)(C)OC(=O)N1CCN(Cc2ccc(O)c3ncccc23)CC1`, the figure is 4.29% (inactive). On to `CC(Nc1nc(-c2ccccn2)nnc1-c1ccccc1)c1ccccc1` (configuration not stated), for which, in experiment [1], the AC500 was 9.22 µM. Take `Oc1ccc(CN2CCc3ccccc3C2)c2cccnc12`: in experiment [2], the activation was -19.3% (inactive) and -19.9% (inactive). In the case of `O=C(NCCCn1ccnc1)c1cc(-c2ccccc2)on1`, the AC500 in experiment [1] was 16.4 µM.

With `c1ccc(-c2nnc(-c3ccccn3)nc2NCCN2CCOCC2)cc1`, in experiment [1], the AC500 is 15.7 µM. For the molecule `Oc1ccc(CN2CCC3CCCCC3C2)c2cccnc12` (configuration not stated), the activation in experiment [2] is 275% (inactive). On the same count and under the same terms, as for `O=C(Nc1cn2ccccc2n1)c1cc(-c2ccccc2)on1`, the figure is 7.47% (inactive). For the molecule `O=C(NCCN1CCOCC1)c1cc(-c2ccccc2)on1`, the activation in experiment [2] was 430% (inactive). Same read-out and setting: then `O=C(NCCCO)c1cc(-c2ccccc2)on1`, with 325% (inactive). On the same count and under the same terms, then `O=C(c1cc(-c2ccccc2)on1)N1CCC(CO)CC1`, with -4.31% (inactive). The same measure, in the same setting: then `CC1CN(Cc2ccc(O)c3ncccc23)CC(C)O1` (configuration not stated), with -5.99% (inactive).

`Cc1cccc(CNC(=O)c2cc(-c3ccccc3)on2)c1`: in experiment [2], the activation was -0.529% (inactive). With `O=C(NC1CCc2ccccc2C1)c1cc(-c2ccccc2)on1` (configuration not stated), the activation in experiment [2] was -5.89% (inactive). The same measure, in the same setting: as for `O=C(NC1Cc2ccccc2C1)c1cc(-c2ccccc2)on1`, the figure is 56% (inactive). Consider `c1ccc(-c2nnc(-c3ccccn3)nc2NCCCN2CCOCC2)cc1`, for which the AC500 in experiment [1] is 16 µM. Regarding `COc1cccc(CNc2nc(-c3ccccn3)nnc2-c2ccccc2)c1`, the AC500 in experiment [1] is 3.92 µM. In the case of `Cc1cccc(NC(=O)c2cc(-c3ccccc3)on2)n1`, the activation in experiment [2] was 24.2% (inactive).

As for `OCCCNc1nc(-c2ccccn2)nnc1-c1ccccc1`, the AC500 in experiment [1] was 22.9 µM.

For the molecule `Cc1cccc(Nc2nc(-c3ccccn3)nnc2-c2ccccc2)n1`, the AC500 in experiment [1] is 13.2 µM.

For the molecule `Cn1c(NC(=O)c2cc(-c3ccccc3)on2)nc2ccccc21`, in experiment [2], the activation is -0.203% (inactive). Consider `c1ccc(-c2nnc(-c3ccccn3)nc2NCc2cccnc2)cc1`, for which the AC500 in experiment [1] was 19 µM. `O=C(Nc1nc(-c2ccccc2)cs1)c1cc(-c2ccccc2)on1`: the activation in experiment [2] was -1.71% (inactive). With `O=C(NCC1CCCCC1)c1cc(-c2ccccc2)on1`, the activation in experiment [2] is 52.6% (inactive). Take `C[C@@H](Nc1nc(-c2ccccn2)nnc1-c1ccccc1)C1CCCCC1`: the AC500 in experiment [1] is 6.94 µM. As for `O=C(c1cc(-c2ccccc2)on1)N1CCN(c2ccncc2)CC1`, the activation in experiment [2] was -5.2% (inactive).

Take `c1ccc(-c2nnc(-c3ccccn3)nc2N2CCC(C3CCCCC3)C2)cc1` (configuration not stated): the AC500 in experiment [1] was 6.32 µM. For the molecule `Cc1ccc(CNC(=O)c2cc(-c3ccccc3)on2)cc1`, the activation in experiment [2] is -6.78% (inactive). `Cc1cccc(CNc2nc(-c3ccccn3)nnc2-c2ccccc2)c1`: the AC500 in experiment [1] was 6.47 µM. Consider `O=C(Nc1nc2ccccc2s1)c1cc(-c2ccccc2)on1`, for which the activation in experiment [2] was 14.8% (inactive). As for `Cc1ccc(Nc2nc(-c3ccccn3)nnc2-c2ccccc2)cn1`, the AC500 in experiment [1] was 17.8 µM. On the same count and under the same terms, then `C=CCNc1nc(-c2ccccn2)nnc1-c1ccccc1`, with 15 µM.

On to `O=C(NCCN1CCCCC1)c1cc(-c2ccccc2)on1`, for which the activation in experiment [2] was 32.2% (inactive). On to `c1ccc(-c2nnc(-c3ccccn3)nc2NCC2CCCCC2)cc1`, for which the AC500 in experiment [1] is 5.43 µM. Consider `c1ccc(-c2csc(Nc3nc(-c4ccccn4)nnc3-c3ccccc3)n2)cc1`, for which the activation in experiment [2] was 86.1% (inactive). With `c1ccc(-c2nnc(-c3ccccn3)nc2NCCc2ccccn2)cc1`, in experiment [1], the AC500 is 18 µM. Consider `Cc1ccc(NC(=O)c2cc(-c3ccccc3)on2)cn1`, for which, in experiment [2], the activation was 20.6% (inactive). For the molecule `c1ccc(CNc2nc(-c3ccccn3)nnc2-c2ccccc2)cc1`, in experiment [1], the AC500 is 6.89 µM. Consider `c1ccc(-c2nnc(-c3ccccn3)nc2N2CCC(N3CCOCC3)CC2)cc1`, for which the AC500 in experiment [1] was 16.2 µM. In the case of `O=C(c1cc(-c2ccccc2)on1)N1CCc2cccnc21`, in experiment [2], the activation was 3.59% (inactive). Still for that read-out and setting: then `O=C(Nc1cnc2ccccc2c1)c1cc(-c2ccccc2)on1`, with 10.1% (inactive); and `c1ccc(-c2cnc(Nc3nc(-c4ccccn4)nnc3-c3ccccc3)s2)cc1`, with 19.5% (inactive).

Regarding `CCCCNC(=O)c1cc(-c2ccccc2)on1`, the AC500 in experiment [1] is 32.2 µM. Still for that read-out and setting: as for `c1ccc(-c2nnc(-c3ccccn3)nc2NCc2ccccn2)cc1`, the figure is 20.8 µM.

Take `CN1CCN(C(=O)c2cc(-c3ccccc3)on2)CC1`: the activation in experiment [2] was -12.5% (inactive). `O=C(NCCCN1CCOCC1)c1cc(-c2ccccc2)on1`: the activation in experiment [2] was 449% (inactive).

For `CN(C)c1nc(-c2ccccn2)nnc1-c1ccccc1`, the AC500 in experiment [1] was 20.2 µM. Regarding `c1ccc(-c2nnc(-c3ccccn3)nc2NCC2CCOCC2)cc1`, the AC500 in experiment [1] is 18.8 µM. As to `OCC1CCN(Cc2ccc(O)c3ncccc23)CC1`, the activation in experiment [2] was 12.5% (inactive).

Turning to `CN1CCN(c2nc(-c3ccccn3)nnc2-c2ccccc2)CC1`, the AC500 in experiment [1] is 15.8 µM. Same read-out and setting: then `Cc1ccc(CNc2nc(-c3ccccn3)nnc2-c2ccccc2)cc1`, with 7.26 µM. For `O=C(c1cc(-c2ccccc2)on1)N1CCC(N2CCOCC2)CC1`, in experiment [2], the activation was 1.96% (inactive). With `c1ccc(CCNc2nc(-c3ccccn3)nnc2-c2ccccc2)cc1`, the AC500 in experiment [1] is 7.94 µM. The same measure, in the same setting: then `Clc1cccc(CNc2nc(-c3ccccn3)nnc2-c2ccccc2)c1`, with 2 µM; and `COc1ccc(CNc2nc(-c3ccccn3)nnc2-c2ccccc2)cc1`, with 5.26 µM.

Regarding `Cc1ccccc1CNC(=O)c1cc(-c2ccccc2)on1`, the activation in experiment [2] was 15.2% (inactive). The same measure, in the same setting: then `Oc1ccc(CNC2Cc3ccccc3C2)c2cccnc12`, with 217% (inactive); and `c1ccc(-c2nnc(-c3ccccn3)nc2Nc2cnc3ccccc3n2)cc1`, with -25.9% (inactive); and `COc1ccccc1N1CCN(Cc2ccc(O)c3ncccc23)CC1`, with -1.45% (inactive). With `c1ccc(-c2nnc(-c3ccccn3)nc2N2CCN(c3ccncc3)CC2)cc1`, the AC500 in experiment [1] is 15.3 µM. Turning to `Cn1c(-c2ccccc2)cnc1NC(=O)c1cc(-c2ccccc2)on1`, the activation in experiment [2] was 9.13% (inactive). Same read-out and setting: then `c1ccc(-c2nnc(Nc3nc(-c4ccccn4)nnc3-c3ccccc3)s2)cc1`, with 141% (inactive); and `CC(C)(C)CCNC(=O)c1cc(-c2ccccc2)on1`, with 247% (inactive). The same measure, in the same setting: as for `O=C(Nc1ccc2ccccc2n1)c1cc(-c2ccccc2)on1`, the figure is -7.7% (inactive). With `OCC1CCN(c2nc(-c3ccccn3)nnc2-c2ccccc2)CC1`, the AC500 in experiment [1] is 21.1 µM.

For the molecule `c1ccc(-c2ccc(CNc3nc(-c4ccccn4)nnc3-c3ccccc3)cc2)cc1`, in experiment [1], the AC500 was 3.41 µM. In the case of `Oc1ccc(CN2CCC(Cc3ccccc3)CC2)c2cccnc12`, the activation in experiment [2] was -5.34% (inactive). The same measure, in the same setting: then `c1ccc(-c2nnc(-c3ccccn3)nc2Nc2nc3ccccc3s2)cc1`, with -16.5% (inactive); and `O=C(Nc1ncc2ccccc2n1)c1cc(-c2ccccc2)on1`, with 34.5% (inactive).
